Source: ChEMBL document CHEMBL4265926, “Synthesis and antibacterial activity evaluation of novel biaryloxazolidinone analogues containing a hydrazone moiety as promising antibacterial agents” (Eur J Med Chem, 2018)
Values after ≈ are worked out from the molar mass of the structure shown.

How the values were obtained:
Staphylococcus aureus [1] = assay: Antibacterial activity against Staphylococcus aureus ATCC 29213 by broth liquid microdilution method; assay type: functional
Summary of the method: (§1)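 Isolates were identified on an automated MicroScan WalkAway 96 system. Susceptibility was tested by broth microdilution following CLSI guidelines. MIC was taken as the lowest concentration giving complete inhibition of bacterial growth. S. aureus ATCC 29213 served as the control strain.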

Staphylococcus aureus [2] = assay: Antibacterial activity against methicillin-resistant Staphylococcus aureus by broth liquid microdilution method; assay type: functional; summary of the method: as §1
Enterococcus faecium [3] = assay: Antibacterial activity against vancomycin-resistant Enterococcus faecium by broth liquid microdilution method; assay type: functional; summary of the method: as §1
Staphylococcus aureus [4] = assay: Antibacterial activity against methicillin-sensitive Staphylococcus aureus by broth liquid microdilution method; assay type: functional; summary of the method: as §1
Enterococcus faecalis [5] = assay: Antibacterial activity against linezolid-resistant Enterococcus faecalis by broth liquid microdilution method; assay type: functional; summary of the method: as §1
Staphylococcus aureus [6] = assay: Antibacterial activity against methicillin-resistant Staphylococcus aureus clinical isolates by broth liquid microdilution method; assay type: functional; summary of the method: as §1
Staphylococcus aureus [7] = assay: Potency index, ratio of linezolid MIC to test compound MIC for methicillin-sensitive Staphylococcus aureus; assay type: functional
[8] = target: T1, MAO-A (amine oxidase [flavin-containing] A) (Homo sapiens, UniProt P21397); assay: Inhibition of recombinant human MAOA expressed in baculovirus infected Sf9 insect cells at 30 uM using luciferin derived substrate pretreated for 15 mins followed by substrate addition and measured after 60 mins by luminescence assay relative to control; settings: probe luciferin derived substrate
T1 sequence (P21397 whole entry): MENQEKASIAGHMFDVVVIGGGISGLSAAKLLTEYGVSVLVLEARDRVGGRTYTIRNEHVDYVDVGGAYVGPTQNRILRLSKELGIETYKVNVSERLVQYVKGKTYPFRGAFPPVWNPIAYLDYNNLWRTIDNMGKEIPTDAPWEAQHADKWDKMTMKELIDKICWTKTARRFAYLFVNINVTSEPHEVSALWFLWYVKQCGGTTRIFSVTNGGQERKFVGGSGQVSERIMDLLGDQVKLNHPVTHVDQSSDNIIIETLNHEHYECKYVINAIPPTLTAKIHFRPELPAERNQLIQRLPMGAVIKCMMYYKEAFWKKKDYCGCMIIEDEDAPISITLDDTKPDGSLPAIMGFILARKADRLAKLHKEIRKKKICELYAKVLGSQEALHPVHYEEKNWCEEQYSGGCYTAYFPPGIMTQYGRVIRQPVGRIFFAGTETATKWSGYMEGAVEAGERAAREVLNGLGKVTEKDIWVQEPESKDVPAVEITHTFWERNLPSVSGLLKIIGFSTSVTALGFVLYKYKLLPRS
Summary of the method: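 Human recombinant MAO-A with MAO-Glo luminescent kit. Compounds in DMSO (final 1% DMSO) preincubated with enzyme 15 min at room temperature, then luciferin derivative substrate added and reacted 60 min at room temperature. Luciferase detection reagent added for 20 min before luminescence read. Buffer replacing enzyme served as 100% inhibition control and DMSO as no-inhibition control; percent inhibition calculated against both.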

Staphylococcus aureus [9] = assay: Antibacterial activity against methicillin-sensitive Staphylococcus aureus clinical isolates by broth liquid microdilution method; assay type: functional; summary of the method: as §1
Staphylococcus aureus [10] = assay: Potency index, ratio of linezolid MIC to test compound MIC for Staphylococcus aureus ATCC 29213; assay type: functional
Summary of the method: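 MIC by broth microdilution per CLSI guidelines, taken as the lowest concentration giving complete growth inhibition; isolates identified on MicroScan WalkAway 96; S. aureus ATCC29213 used as control strain. Index expressed as linezolid MIC divided by test compound MIC.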

Enterococcus faecium [11] = assay: Antibacterial activity against vancomycin-resistant Enterococcus faecium clinical isolates by broth liquid microdilution method; assay type: functional; summary of the method: as §1
Enterococcus faecalis [12] = assay: Antibacterial activity against linezolid-resistant Enterococcus faecalis clinical isolates by broth liquid microdilution method; assay type: functional; summary of the method: as §1

Compound | MIC (Staphylococcus aureus [1]) [mg/L] | MIC (Staphylococcus aureus [2]) [mg/L] | MIC (Enterococcus faecium [3]) [mg/L] | MIC (Staphylococcus aureus [4]) [mg/L] | MIC (Enterococcus faecalis [5]) [mg/L] | also measured
COc1cccc(C(=O)N2CCN(/N=C/c3ccc(-c4ccc(N5C[C@H](CNC(C)=O)OC5=O)cc4F)cc3)CC2)c1 | 0.25 (≈ 0.436 µM) | 0.25 (≈ 0.436 µM) | 1 (≈ 1.74 µM) | 0.25 (≈ 0.436 µM) | 1 (≈ 1.74 µM) | 
CC(=O)NC[C@H]1CN(c2ccc(-c3ccc(/C=N/N4CCCCC4)cc3)c(F)c2)C(=O)O1 | 0.25 (≈ 0.57 µM) | 0.25 (≈ 0.57 µM) | 0.5 (≈ 1.14 µM) | 0.25 (≈ 0.57 µM) | 0.25 (≈ 0.57 µM) | 
CC(=O)NC[C@H]1CN(c2ccc(-c3ccc(/C=N/N4CCN(C(=O)c5cccnc5)CC4)cc3)c(F)c2)C(=O)O1 | 0.125 (≈ 0.23 µM) | 0.125 (≈ 0.23 µM) | 0.125 (≈ 0.23 µM) | 0.125 (≈ 0.23 µM) | 0.125 (≈ 0.23 µM) | 
CC(=O)NC[C@H]1CN(c2ccc(-c3ccc(/C=N/N4CCN(C(=O)c5ccc(Cl)cc5)CC4)cc3)c(F)c2)C(=O)O1 | 0.0675 (≈ 0.117 µM) | 0.0675 (≈ 0.117 µM) | 0.25 (≈ 0.432 µM) | 0.0675 (≈ 0.117 µM) | 0.25 (≈ 0.432 µM) | 
C#CCN1CCN(/N=C/c2ccc(-c3ccc(N4C[C@H](CNC(C)=O)OC4=O)cc3F)cc2)CC1 | 0.125 (≈ 0.262 µM) | 0.125 (≈ 0.262 µM) | 0.125 (≈ 0.262 µM) | 0.125 (≈ 0.262 µM) | 0.125 (≈ 0.262 µM) | 
CC(=O)NC[C@H]1CN(c2ccc(-c3ccc(/C=N/N4CCN(C(=O)c5ccco5)CC4)cc3)c(F)c2)C(=O)O1 | 0.25 (≈ 0.469 µM) | 0.25 (≈ 0.469 µM) | 0.25 (≈ 0.469 µM) | 0.125 (≈ 0.234 µM) | 0.25 (≈ 0.469 µM) | 
CC(=O)NC[C@H]1CN(c2ccc(-c3ccc(/C=N/N4CCN(C(=O)c5cnccn5)CC4)cc3)c(F)c2)C(=O)O1 | 0.125 (≈ 0.229 µM) | 0.125 (≈ 0.229 µM) | 0.125 (≈ 0.229 µM) | 0.125 (≈ 0.229 µM) | 0.125 (≈ 0.229 µM) | 
CC(=O)NC[C@H]1CN(c2ccc(-c3ccc(/C=N/N4CCN(C(=O)N(C)C)CC4)cc3)c(F)c2)C(=O)O1 | 0.0675 (≈ 0.132 µM) | 0.0675 (≈ 0.132 µM) | 0.25 (≈ 0.49 µM) | 0.0675 (≈ 0.132 µM) | 0.25 (≈ 0.49 µM) | 
CC(=O)NC[C@H]1CN(c2ccc(-c3ccc(/C=N/N4CC[S+]([O-])CC4)cc3)c(F)c2)C(=O)O1 | 0.0675 (≈ 0.143 µM) | 0.0675 (≈ 0.143 µM) | 0.0675 (≈ 0.143 µM) | 0.0675 (≈ 0.143 µM) | 0.0675 (≈ 0.143 µM) | MIC50 (Staphylococcus aureus [6]): 0.125 mg/L (≈ 0.265 µM); MIC90 (Staphylococcus aureus [6]): 0.25 mg/L (≈ 0.529 µM); Ratio (Staphylococcus aureus [7]): 15 - 30; inhibition at 1 h, 30 µM [8]: 88%; MIC (Staphylococcus aureus [9]): 0.0625 to 0.25 mg/L (≈ 0.132 to 0.529 µM); MIC50 (Staphylococcus aureus [9]): 0.125 mg/L (≈ 0.265 µM); MIC90 (Staphylococcus aureus [9]): 0.25 mg/L (≈ 0.529 µM); Ratio (Staphylococcus aureus [10]): 15 - 30; MIC (Enterococcus faecium [11]): 0.0625 to 0.5 mg/L (≈ 0.132 to 1.06 µM); MIC50 (Enterococcus faecium [11]): 0.125 mg/L (≈ 0.265 µM); MIC90 (Enterococcus faecium [11]): 0.5 mg/L (≈ 1.06 µM); MIC (Enterococcus faecalis [12]): 0.0625 to 0.25 mg/L (≈ 0.132 to 0.529 µM); MIC50 (Enterococcus faecalis [12]): 0.125 mg/L (≈ 0.265 µM); MIC90 (Enterococcus faecalis [12]): 0.5 mg/L (≈ 1.06 µM)
CC(=O)NC[C@H]1CN(c2ccc(-c3ccc(/C=N/N4CCN(C(=O)c5ccc(C(F)(F)F)cc5)CC4)cc3)c(F)c2)C(=O)O1 | 0.125 (≈ 0.204 µM) | 0.125 (≈ 0.204 µM) | 0.125 (≈ 0.204 µM) | 0.125 (≈ 0.204 µM) | 0.125 (≈ 0.204 µM) | 
CC(=O)NC[C@H]1CN(c2ccc(-c3ccc(/C=N/N4CCN(C(=O)c5cccs5)CC4)cc3)c(F)c2)C(=O)O1 | 0.125 (≈ 0.227 µM) | 0.25 (≈ 0.455 µM) | 0.5 (≈ 0.91 µM) | 0.25 (≈ 0.455 µM) | 0.5 (≈ 0.91 µM) | 
CC(=O)NC[C@H]1CN(c2ccc(-c3ccc(/C=N/N4CCN(Cc5ccccc5)CC4)cc3)c(F)c2)C(=O)O1 | 0.125 (≈ 0.236 µM) | 0.125 (≈ 0.236 µM) | 0.125 (≈ 0.236 µM) | 0.125 (≈ 0.236 µM) | 0.125 (≈ 0.236 µM) | 
CCC(=O)N1CCN(/N=C/c2ccc(-c3ccc(N4C[C@H](CNC(C)=O)OC4=O)cc3F)cc2)CC1 | 0.125 (≈ 0.252 µM) | 0.125 (≈ 0.252 µM) | 0.125 (≈ 0.252 µM) | 0.125 (≈ 0.252 µM) | 0.125 (≈ 0.252 µM) | 
COc1ccccc1C(=O)N1CCN(/N=C/c2ccc(-c3ccc(N4C[C@H](CNC(C)=O)OC4=O)cc3F)cc2)CC1 | 0.5 (≈ 0.872 µM) | 0.125 (≈ 0.218 µM) | 0.125 (≈ 0.218 µM) | 0.0675 (≈ 0.118 µM) | 0.125 (≈ 0.218 µM) | 
CC(=O)NC[C@H]1CN(c2ccc(-c3ccc(/C=N/N4CCN(C(=O)CN)CC4)cc3)c(F)c2)C(=O)O1 | 0.125 (≈ 0.252 µM) | 0.25 (≈ 0.503 µM) | 0.5 (≈ 1.01 µM) | 0.25 (≈ 0.503 µM) | 0.5 (≈ 1.01 µM) | 
CC(=O)NC[C@H]1CN(c2ccc(-c3ccc(CNCc4cnn[nH]4)cc3)c(F)c2)C(=O)O1 [RADEZOLID] | 0.5 (≈ 1.14 µM) | 0.5 (≈ 1.14 µM) | 0.5 (≈ 1.14 µM) | 0.5 (≈ 1.14 µM) | 0.5 (≈ 1.14 µM) | 
